According to ChEMBL document CHEMBL1926588, “Sulfur and selenium derivatives of quinazoline and pyrido[2,3-d]pyrimidine: synthesis and study of their potential cytotoxic activity in vitro” (Eur J Med Chem, 2012):

What was measured:
[1] = system: HT-29; experiment: Cytotoxicity against human HT-29 cells after 72 hrs by MTT assay; assay type: functional; details: HT-29, 72 h; for CC50: read-out: LC50 (the source's name)
Procedure, shortened: (§1)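 MTT read-out after 72 h exposure at 37 °C in humidified 5% CO2, with five concentrations between 0.01 and 100. GI50 is 50% growth reduction versus untreated controls, TGI is complete growth inhibition, and LC50 is the concentration killing 50% of cells. Minimum three independent experiments.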

[2] = Cytotoxicity against human 184B5 cells after 72 hrs by MTT assay; assay type: cell-based; details: for GI50 at 72 h: 184B5 cells; for LC50 / TGI: 184b5, 72 h; procedure, shortened: as §1
[3] = system: MCF7; experiment: Cytotoxicity against human MCF7 cells after 72 hrs by MTT assay; assay type: functional; details: MCF7, 72 h; procedure, shortened: as §1
[4] = system: CCRF-CEM; experiment: Cytotoxicity against human CCRF-CEM cells after 72 hrs by MTT assay; assay type: functional; details: for CC50: read-out: LC50 (the source's name); procedure, shortened: as §1
[5] = Cytotoxicity against human HTB-54 cells after 72 hrs by MTT assay; assay type: functional; details: HTB-54, 72 h; for CC50: read-out: LC50 (the source's name); procedure, shortened: as §1
[6] = Cytotoxicity against human BEAS2B cells after 72 hrs by MTT assay; assay type: cell-based, BEAS-2B; details: for GI50 at 72 h: BEAS2B cells; for LC50 / TGI: beas-2b, 72 h; procedure, shortened: as §1

Row | SMILES | GI50 [1] [µM] | TGI [1] [µM] | CC50 [1] [µM] | GI50 at 72 h [2] [µM] | LC50 [2] [µM] | TGI [2] [µM] | GI50 [3] [µM] | LC50 [3] [µM] | TGI [3] [µM] | GI50 [4] [µM] | TGI [4] [µM] | CC50 [4] [µM] | GI50 [5] [µM] | TGI [5] [µM] | CC50 [5] [µM] | GI50 at 72 h [6] [µM] | LC50 [6] [µM] | TGI [6] [µM]
1 | [SeH]c1nc(NCc2ccccc2)c2cccnc2n1 | 6.35 | 33.1 | > 100 | 3.7 | > 100 | 9.13 | 0.03 | > 100 | > 100 | 30.5 | 68.9 | > 100 | > 100 | > 100 | > 100 | 8.4 | > 100 | > 100
2 | Nc1nc([SeH])nc2ncccc12 | 36.3 | 89.6 | > 100 | 5.2 | 74.98 | 31.05 | 37.3 | > 100 | > 100 | 30.9 | 61.5 | 92.1 | 44.3 | 96.6 | > 100 | 5.89 | > 100 | 87.73
3 | CSc1nc(Nc2ccccc2)c2ccccc2n1 | 65.8 | > 100 | > 100 | > 100 | > 100 | > 100 | 78.4 | > 100 | > 100 | 74.6 | > 100 | > 100 | 55.8 | > 100 | > 100 | 54.8 | > 100 | > 100
4 | COc1ccc(CNc2nc(S)nc3ccccc23)cc1 | 6.49 | 28.6 | 63.9 | 7.83 | 69.23 | 36.55 | 7.08 | 78.4 | 36.5 | 10.4 | 41 | 71.6 | 13.5 | 45.5 | 77.6 | 6.13 | 70.18 | 32.5
5 | COc1ccc(CNc2nc(SC)nc3ccccc23)cc1 | 70.2 | > 100 | > 100 | 85.6 | > 100 | > 100 | 30.9 | > 100 | 85.1 | 93.7 | > 100 | > 100 | 93.7 | > 100 | > 100 | 21.7 | > 100 | 96.24
6 | COc1ccc(CNc2nc([SeH])nc3ccccc23)cc1 | 71.6 | > 100 | > 100 | 71.2 | > 100 | > 100 | 42.7 | > 100 | 94 | > 100 | > 100 | > 100 | 7.11 | 60.9 | > 100 | 37.4 | > 100 | > 100
7 | COc1ccc(CNc2nc(SC)nc3ncccc23)cc1 | > 100 | > 100 | > 100 | 34.2 | > 100 | 69.77 | 48.1 | > 100 | > 100 | > 100 | > 100 | > 100 | > 100 | > 100 | > 100 | 58.5 | > 100 | > 100
8 | CSc1nc(NCCCCc2ccccc2)c2ccccc2n1 | > 100 | > 100 | > 100 | 28.5 | 78.6 | 53.55 | 32 | 95.9 | 64 | 47 | > 100 | > 100 | > 100 | > 100 | > 100 | 6.81 | > 100 | > 100
9 | CSc1nc(NCc2ccc([Se]C)cc2)c2ccccc2n1 | > 100 | > 100 | > 100 | 70.3 | > 100 | > 100 | 36.4 | > 100 | > 100 | 63.3 | > 100 | > 100 | 57 | > 100 | > 100 | 73.5 | > 100 | > 100
10 | CSc1nc(NCc2ccccc2)c2ccccc2n1 | 36.5 | > 100 | > 100 | 28.9 | > 100 | > 100 | 41.5 | > 100 | 82.8 | 87.9 | > 100 | > 100 | 37.9 | 82.3 | > 100 | 38.9 | > 100 | 88.24
11 | CSc1nc(NCCc2ccccc2)c2ccccc2n1 | 29.2 | 87.4 | > 100 | 8.3 | 88.58 | 46.88 | 80.3 | > 100 | > 100 | 32.9 | 72.8 | > 100 | 50.6 | > 100 | > 100 | 41.9 | > 100 | 94.8
12 | CCCCC[Se]c1nc([Se]CCCCC)c2cccnc2n1 | > 100 | > 100 | > 100 | 52.8 | > 100 | > 100 | 40.8 | 94.6 | 67.7 | > 100 | > 100 | > 100 | 15.2 | 60.5 | > 100 | > 100 | > 100 | > 100
13 | CCCCCSc1nc(NCc2ccc([Se]C)cc2)c2ccccc2n1 | 14.4 | > 100 | > 100 | 73 | > 100 | > 100 | 13 | > 100 | 75.2 | > 100 | > 100 | > 100 | 19.8 | 50 | 80.2 | 31.2 | > 100 | > 100
14 | CCCCC[Se]c1nc([Se]CCCCC)c2ccccc2n1 | > 100 | > 100 | > 100 | 71.3 | > 100 | > 100 | 38.4 | > 100 | 95.1 | 65.7 | > 100 | > 100 | > 100 | > 100 | > 100 | > 100 | > 100 | > 100
15 | CSc1ccc(CNc2nc([SeH])nc3ccccc23)cc1 | 42.9 | > 100 | > 100 | 6.84 | > 100 | 86.27 | 48.1 | > 100 | > 100 | 71.9 | > 100 | > 100 | 45.5 | > 100 | > 100 | 0.41 | > 100 | 58.21
16 | COc1ccc(CNc2nc([Se]C)nc3ccccc23)cc1 | 73.6 | > 100 | > 100 | 75.6 | > 100 | > 100 | 42.2 | > 100 | 98.6 | > 100 | > 100 | > 100 | 33 | > 100 | > 100 | > 100 | > 100 | > 100
17 | C[Se]c1nc(N)c2ccccc2n1 | 27.6 | 74.8 | > 100 | 24.4 | 93.68 | 59.04 | 46.5 | > 100 | > 100 | 65.1 | > 100 | > 100 | 18 | 88.7 | > 100 | 23.6 | 85.52 | 54.56
18 | [SeH]c1nc([SeH])c2cccnc2n1 | – | – | – | 0.71 | 67.5 | 8.26 | 9.83 | 82.7 | 46.1 | – | – | – | 4.03 | 7.93 | 68.4 | – | – | –
19 | COc1cc([C@@H]2c3cc4c(cc3[C@@H](O[C@@H]3O[C@@H]5CO[C@@H](C)O[C@H]5[C@H](O)[C@H]3O)[C@H]3COC(=O)[C@H]23)OCO4)cc(OC)c1O [ETOPOSIDE] | – | > 100 | > 100 | – | – | – | – | – | > 100 | 12.6 | 50.1 | > 100 | – | – | – | – | – | –
